# Experiments:
# Staphylococcus aureus [1] = assay: Antimicrobial activity against Staphylococcus aureus MTCC 96 assessed as growth inhibition after 24 hrs by agar well diffusion method; format: functional; conditions: MTCC 96, 24 h
# Bacillus subtilis [2] = assay: Antimicrobial activity against Bacillus subtilis MTCC 121 assessed as growth inhibition after 24 hrs by agar well diffusion method; format: functional; conditions: MTCC 121, 24 h
# Staphylococcus aureus [3] = assay: Antimicrobial activity against Staphylococcus aureus MLS16 MTCC 2940 assessed as growth inhibition after 24 hrs by agar well diffusion method; format: functional; conditions: MLS16 MTCC 2940, 24 h
# Micrococcus luteus [4] = assay: Antimicrobial activity against Micrococcus luteus MTCC 2470 assessed as growth inhibition after 24 hrs by agar well diffusion method; format: functional; conditions: MTCC 2470, 24 h
# Raoultella planticola [5] = assay: Antimicrobial activity against Klebsiella planticola MTCC 530 assessed as growth inhibition after 24 hrs by agar well diffusion method; format: functional; conditions: MTCC 530, 24 h
# Escherichia coli [6] = assay: Antimicrobial activity against Escherichia coli MTCC 739 assessed as growth inhibition after 24 hrs by agar well diffusion method; format: functional; conditions: MTCC 739, 24 h
# Pseudomonas aeruginosa = assay: Antimicrobial activity against Pseudomonas aeruginosa MTCC 2453 assessed as growth inhibition after 24 hrs by agar well diffusion method; format: functional; conditions: MTCC 2453, 24 h
# Candida albicans = assay: Antimicrobial activity against Candida albicans MTCC 3017 assessed as growth inhibition after 24 hrs by agar well diffusion method; format: functional; conditions: MTCC 3017, 24 h
# Staphylococcus aureus [7] = assay: Bactericidal activity against Staphylococcus aureus MTCC 96 after 24 hrs by serial dilution method; format: functional; conditions: MTCC 96, 24 h
# Bacillus subtilis [8] = assay: Bactericidal activity against Bacillus subtilis MTCC 121 after 24 hrs by serial dilution method; format: functional; conditions: MTCC 121, 24 h
# Staphylococcus aureus [9] = assay: Bactericidal activity against Staphylococcus aureus MLS16 MTCC 2940 after 24 hrs by serial dilution method; format: functional; conditions: MLS16 MTCC 2940, 24 h
# Micrococcus luteus [10] = assay: Bactericidal activity against Micrococcus luteus MTCC 2470 after 24 hrs by serial dilution method; format: functional; conditions: MTCC 2470, 24 h
# Raoultella planticola [11] = assay: Bactericidal activity against Klebsiella planticola MTCC 530 after 24 hrs by serial dilution method; format: functional; conditions: MTCC 530, 24 h
# Escherichia coli [12] = assay: Bactericidal activity against Escherichia coli MTCC 739 after 24 hrs by serial dilution method; format: functional; conditions: MTCC 739, 24 h
# Staphylococcus aureus [13] = assay: Antibiofilm activity against Staphylococcus aureus MTCC 96 after 24 hrs by crystal violet staining based assay; format: functional, organism-based; conditions: MTCC 96, 24 h
# Method in brief: (§1)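 Biofilm inhibition tested for amine esters and esterquats. IC50 values (µg/mL) are the mean of three determinations, with ciprofloxacin as reference.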
# Micrococcus luteus [14] = assay: Antibiofilm activity against Micrococcus luteus MTCC 2470 after 24 hrs by crystal violet staining based assay; format: functional, organism-based; conditions: MTCC 2470, 24 h; method in brief: as §1
MIC (Staphylococcus aureus [1]),MIC (Bacillus subtilis [2]),MIC (Staphylococcus aureus [3]),MIC (Micrococcus luteus [4]),MIC (Escherichia coli [6]),MIC (Pseudomonas aeruginosa),MIC (Candida albicans),IC50 (Staphylococcus aureus [13]),IC50 (Micrococcus luteus [14]),SMILES,MIC (Raoultella planticola [5]),MBC (Staphylococcus aureus [7]),MBC (Bacillus subtilis [8]),MBC (Staphylococcus aureus [9]),MBC (Micrococcus luteus [10]),MBC (Raoultella planticola [11]),MBC (Escherichia coli [12])
15.6 µg/mL,> 125 µg/mL,62.5 µg/mL,31.2 µg/mL,> 125 µg/mL,> 125 µg/mL,> 125 µg/mL,14.5 µg/mL,17.2 µg/mL,CCCCCCCCN(CCCCCCCC)CCCCCCCCCCC(=O)OC,> 125 µg/mL,31.2 µg/mL,> 125 µg/mL,> 125 µg/mL,62.5 µg/mL,> 125 µg/mL,> 125 µg/mL
> 125 µg/mL,> 125 µg/mL,> 125 µg/mL,> 125 µg/mL,> 125 µg/mL,> 125 µg/mL,> 125 µg/mL,,,CCCCCCCCCCCCCCCCCC[N+](C)(CCCCCCCCCCC(=O)OC)CCCCCCCCCCC(=O)OC.[Cl-],> 125 µg/mL,> 125 µg/mL,> 125 µg/mL,> 125 µg/mL,> 125 µg/mL,> 125 µg/mL,> 125 µg/mL
> 125 µg/mL,> 125 µg/mL,> 125 µg/mL,> 125 µg/mL,> 125 µg/mL,> 125 µg/mL,> 125 µg/mL,,,CCCCCCCCCCCC[N+](C)(CCCCCCCCCCC(=O)OC)CCCCCCCCCCC(=O)OC.[Cl-],> 125 µg/mL,> 125 µg/mL,> 125 µg/mL,> 125 µg/mL,> 125 µg/mL,> 125 µg/mL,> 125 µg/mL

# From ChEMBL document CHEMBL3784971, “Synthesis, characterization, antimicrobial and biofilm inhibitory studies of new esterquats” (Bioorg Med Chem Lett, 2016)
